Tests used:
[1] = Drug uptake in rhesus monkey thalamus at 3.91+/-0.46 mCi, iv by PET imaging; format: ADME, organism-based, Macaca mulatta; details: in vivo
Procedure, shortened: (§1)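 Male rhesus monkeys (7.3 ± 0.8 kg; n = 4 baseline), ketamine 10 mg/kg i.m. then 1.5% isoflurane in O2. […] [18F]ligand given i.v. Focus 220 microPET, 180 min (one scan 120 min), 45 frames 30 s–5 min, scatter/attenuation corrected, decay-corrected; template-normalized regions; uptake as SUV.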

[2] = Drug uptake in rhesus monkey skull at 3.91+/-0.46 mCi, iv administered 30 mins post-(R)-(4-fluorophenyl)(2-(2-(2-methylpyrrolidin-1-yl)ethyl)benzofuran-5-yl)methanone treatment measured up to 180 mins by PET imaging; format: ADME, organism-based, Macaca mulatta; details: in vivo
[3] = test system: Striatum; assay: Drug uptake in rhesus monkey striatum at 3.91+/-0.46 mCi, iv administered 30 mins post-ciproxifan treatment measured at 180 mins by PET imaging; format: ADME, organism-based, Macaca mulatta; details: in vivo, 3 h; procedure, shortened: as §1
[4] = Drug uptake in rhesus monkey thalamus at 3.91+/-0.46 mCi, iv administered 30 mins post-ciproxifan treatment measured at 180 mins by PET imaging; format: ADME, organism-based, Macaca mulatta; details: in vivo, 3 h; procedure, shortened: as §1
[5] = test system: Plasma; assay: Drug metabolism in rhesus monkey plasma assessed as radiometabolite formation at 3.87 mCi, iv administered 30 mins post-(R)-(4-fluorophenyl)(2-(2-(2-methylpyrrolidin-1-yl)ethyl)benzofuran-5-yl)methanone treatment by radio-HPLC; format: ADME, organism-based, Macaca mulatta; details: in vivo, 0.5 h
[6] = Metabolic stability in monkey plasma assessed as compound remaining after 2.5 hrs by radio-HPLC; format: ADME, cell-free, Macaca mulatta; details: rhesus monkey, read-out: Stability
Procedure, shortened: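 Radioligand incubated in monkey plasma in vitro at room temperature for 2.5 h; percent unchanged by reverse-phase radio-HPLC (C18 radial compression, MeOH:H2O:Et3N 85:15:0.1, 2.0 mL/min); n = 6.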

[7] = test system: Brain; assay: Drug metabolism in rhesus monkey brain assessed as radiodefluorination at 3.91 mCi, iv by PET; details: in vivo
[8] = test system: Brain; assay: Drug uptake in FVB mouse whole brain at 73+/-29 uCi, iv at 90 mins by PET imaging; format: ADME, organism-based; details: in vivo, 1.5 h
Procedure, shortened: (§2)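 Dynamic microPET ran 120 min with frames of 20 s to 20 min, without attenuation or scatter correction. Decay-corrected whole-brain curves expressed as SUV = (%ID/cm3) × (g body weight).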

[9] = test system: Striatum; assay: Drug uptake in rhesus monkey striatum at 3.91+/-0.46 mCi, iv administered 30 mins post-(R)-(4-fluorophenyl)(2-(2-(2-methylpyrrolidin-1-yl)ethyl)benzofuran-5-yl)methanone treatment measured up to 180 mins by PET imaging; format: ADME, organism-based, Macaca mulatta; details: in vivo; procedure, shortened: as §1
[10] = Drug uptake in rhesus monkey frontal cortex at 3.91+/-0.46 mCi, iv administered 30 mins post-ciproxifan treatment measured at 180 mins by PET imaging; format: ADME, organism-based, Macaca mulatta; details: in vivo, 3 h; procedure, shortened: as §1
[11] = Drug uptake in rhesus monkey cerebellum at 3.91+/-0.46 mCi, iv at 180 mins by PET imaging; format: ADME, organism-based, Macaca mulatta; details: in vivo, 3 h
[12] = Drug uptake in rhesus monkey thalamus at 3.91+/-0.46 mCi, iv at 180 mins by PET imaging; format: ADME, organism-based, Macaca mulatta; details: in vivo, 3 h; procedure, shortened: as §1
[13] = test system: Hippocampus; assay: Drug uptake in rhesus monkey hippocampus at 3.91+/-0.46 mCi, iv at 180 mins by PET imaging; format: ADME, organism-based, Macaca mulatta; details: in vivo, 3 h; procedure, shortened: as §1
[14] = Drug uptake in rhesus monkey cerebellum at 3.91+/-0.46 mCi, iv administered 30 mins post-ciproxifan treatment measured at 180 mins by PET imaging; format: ADME, organism-based, Macaca mulatta; details: in vivo, 3 h
[15] = test system: Hippocampus; assay: Drug uptake in rhesus monkey hippocampus at 3.91+/-0.46 mCi, iv administered 30 mins post-(R)-(4-fluorophenyl)(2-(2-(2-methylpyrrolidin-1-yl)ethyl)benzofuran-5-yl)methanone treatment measured up to 180 mins by PET imaging; format: ADME, organism-based, Macaca mulatta; details: in vivo; procedure, shortened: as §1
[16] = Unbound fraction in rhesus monkey plasma at 3.91+/-0.46 mCi, iv by ultrafiltration; format: ADME, organism-based, Macaca mulatta
Procedure, shortened: (§3)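 Arterial plasma from monkeys scanned at baseline or 30 min after unlabeled ligand (1.0 mg/kg i.v.) pretreatment; free fraction of [18F]ligand measured by ultrafiltration, each plasma sample in triplicate.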

[17] = test system: Plasma; assay: Drug metabolism in rhesus monkey plasma assessed as radiometabolite formation at 3.87 mCi, iv by radio-HPLC; format: ADME, organism-based, Macaca mulatta; details: in vivo
[18] = test system: Hippocampus; assay: Drug uptake in rhesus monkey hippocampus at 3.91+/-0.46 mCi, iv by PET imaging; format: ADME, organism-based, Macaca mulatta; details: in vivo; procedure, shortened: as §1
[19] = test system: Brain; assay: Drug uptake in FVB mouse whole brain at 73+/-29 uCi, iv administered 30 mins post-(R)-(4-fluorophenyl)(2-(2-(2-methylpyrrolidin-1-yl)ethyl)benzofuran-5-yl)methanone treatment measured at 90 mins by PET imaging; format: ADME, organism-based; details: in vivo, 1.5 h; procedure, shortened: as §2
[20] = test system: Plasma; assay: Drug metabolism in rhesus monkey plasma assessed as decrease in unchanged compound at 3.87 mCi, iv administered 30 mins post-ciproxifan treatment by radio-HPLC; format: ADME, organism-based, Macaca mulatta; details: in vivo, 0.5 h
[21] = Drug uptake in rhesus monkey cerebellum at 3.91+/-0.46 mCi, iv administered 30 mins post-(R)-(4-fluorophenyl)(2-(2-(2-methylpyrrolidin-1-yl)ethyl)benzofuran-5-yl)methanone treatment measured up to 180 mins by PET imaging; format: ADME, organism-based, Macaca mulatta; details: in vivo
[22] = Metabolic stability in monkey whole blood assessed as compound remaining after 2.5 hrs by radio-HPLC; format: ADME, tissue-based, Macaca mulatta; details: rhesus monkey, read-out: Stability
Procedure, shortened: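 [18F]Radioligand was incubated in monkey whole blood at room temperature for 2.5 h in vitro, n = 6. Unchanged fraction was measured by radio-HPLC on reverse-phase C18 in a radial compression module, eluted at 2.0 mL/min with MeOH:H2O:Et3N (85:15:0.1).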

[23] = test system: Hippocampus; assay: Drug uptake in rhesus monkey hippocampus at 3.91+/-0.46 mCi, iv administered 30 mins post-ciproxifan treatment measured at 180 mins by PET imaging; format: ADME, organism-based, Macaca mulatta; details: in vivo, 3 h; procedure, shortened: as §1
[24] = test system: Plasma; assay: Drug metabolism in rhesus monkey plasma assessed as decrease in unchanged compound at 3.87 mCi, iv by radio-HPLC; format: ADME, organism-based, Macaca mulatta; details: in vivo
[25] = Drug uptake in rhesus monkey frontal cortex at 3.91+/-0.46 mCi, iv administered 30 mins post-(R)-(4-fluorophenyl)(2-(2-(2-methylpyrrolidin-1-yl)ethyl)benzofuran-5-yl)methanone treatment measured up to 180 mins by PET imaging; format: ADME, organism-based, Macaca mulatta; details: in vivo
[26] = Drug uptake in rhesus monkey thalamus at 3.91+/-0.46 mCi, iv administered 30 mins post-(R)-(4-fluorophenyl)(2-(2-(2-methylpyrrolidin-1-yl)ethyl)benzofuran-5-yl)methanone treatment measured up to 180 mins by PET imaging; format: ADME, organism-based, Macaca mulatta; details: in vivo; procedure, shortened: as §1
[27] = Drug uptake in rhesus monkey skull at 3.91+/-0.46 mCi, iv at 180 mins by PET imaging; format: ADME, organism-based, Macaca mulatta; details: in vivo, 3 h
[28] = test system: Brain; assay: Drug uptake in FVB mouse whole brain at 73+/-29 uCi, iv administered 30 mins post-(R)-(2-(2-(2-methylpyrrolidin-1-yl)ethyl)benzofuran-5-yl)(4-nitrophenyl)methanone treatment measured at 90 mins by PET imaging; format: ADME, organism-based; details: in vivo, 1.5 h; procedure, shortened: as §2
[29] = test system: Plasma; assay: Drug metabolism in rhesus monkey plasma assessed as decrease in unchanged compound at 3.87 mCi, iv administered 30 mins post-(R)-(4-fluorophenyl)(2-(2-(2-methylpyrrolidin-1-yl)ethyl)benzofuran-5-yl)methanone treatment by radio-HPLC; format: ADME, organism-based, Macaca mulatta; details: in vivo, 0.5 h
[30] = test system: Plasma; assay: Drug metabolism in rhesus monkey plasma assessed as radiometabolite formation at 3.87 mCi, iv administered 30 mins post-ciproxifan treatment by radio-HPLC; format: ADME, organism-based, Macaca mulatta; details: in vivo, 0.5 h
[31] = Drug uptake in rhesus monkey frontal cortex at 3.91+/-0.46 mCi, iv at 180 mins by PET imaging; format: ADME, organism-based, Macaca mulatta; details: in vivo, 3 h; procedure, shortened: as §1
[32] = test system: Brain; assay: Drug uptake in FVB mouse whole brain at 73+/-29 uCi, iv administered 30 mins post-ciproxifan treatment measured at 4.5 mins by PET imaging; format: ADME, organism-based; details: in vivo, 0.075 h; procedure, shortened: as §2
[33] = Unbound fraction in rhesus monkey plasma at 3.91+/-0.46 mCi, iv administered 30 mins post-(R)-(4-fluorophenyl)(2-(2-(2-methylpyrrolidin-1-yl)ethyl)benzofuran-5-yl)methanone treatment by ultrafiltration; format: ADME, organism-based, Macaca mulatta; procedure, shortened: as §3
[34] = test system: Striatum; assay: Drug uptake in rhesus monkey striatum at 3.91+/-0.46 mCi, iv at 180 mins by PET imaging; format: ADME, organism-based, Macaca mulatta; details: in vivo, 3 h; procedure, shortened: as §1

For `C[C@@H]1CCCN1CCc1cc2cc(C(=O)c3ccc([18F])cc3)ccc2o1`, the Drug uptake [1] was “Active”, the Drug uptake [2] was “Not Active” and the Drug uptake [3] was “Not Active”. For the same compound, the Drug uptake [4] was “Not Active”, the Drug metabolism [5] was “Active” and the remaining at 2.5 h [6] was 99.2%. For the same compound, the Drug metabolism [7] was “Not Active”, the SUV [8] was 2.3 and the Drug uptake [9] was “Not Active”. The Drug uptake [10] was “Not Active”, the Drug uptake [11] was “Not Active” and the Drug uptake [12] was “Not Active”. The Drug uptake [13] was “Not Active”, the Drug uptake [14] was “Active” and the Drug uptake [15] was “Not Active”. The fraction unbound [16] was 0.0208, the Drug metabolism [17] was “Active” and the Drug uptake [18] was “Active”. The SUV [19] was less than 1.2, the Drug metabolism [20] was “Active” and the Drug uptake [21] was “Not Active”. The remaining at 2.5 h [22] was 98.4%, the Drug uptake [23] was “Not Active” and the Drug metabolism [24] was “Active”. The Drug uptake [25] was “Not Active”, the Drug uptake [26] was “Not Active” and the Drug uptake [27] was “Not Active”. For the same compound, the SUV [28] was less than 1.2, the Drug metabolism [29] was “Active” and the Drug metabolism [30] was “Active”. For the same compound, the Drug uptake [31] was “Not Active”, the SUV [32] was 1.98 and the fraction unbound at 0.5 h [33] was 0.014. The Drug uptake [34] was “Not Active”.

— ChEMBL document CHEMBL2029214, “Radiosynthesis and evaluation of an (18)F-labeled positron emission tomography (PET) radioligand for brain histamine subtype-3 receptors based on a nonimidazole 2-aminoethylbenzofuran chemotype” (J Med Chem, 2012)
